Experimental data collected from several papers.
Lines come from different studies, so protocols differ.
OXSR1: Serine/threonine-protein kinase OSR1 (OXSR1, Homo sapiens, UniProt O95747)
PPARA: Peroxisome proliferator-activated receptor alpha (PPARA, Homo sapiens, UniProt Q07869)
MMP1: Interstitial collagenase (MMP1, Homo sapiens, UniProt P03956)

`COc1cc(Nc2ncc(F)c(Nc3ccc4c(n3)NC(=O)C(C)(C)O4)n2)cc(OC)c1OC` has an inhibition of 71% (OXSR1; binding, competition with immobilised ligand; 10 µM).
`Clc1cccc(-c2c[nH]c3ncnc(N4CCOCC4)c23)c1` gave a ΔTm of over 8 °C (Serine/threonine-protein kinase 4 (STK4, Homo sapiens, UniProt Q13043); thermal stability, DSF; 20 µM).
`CC1CCC(C(C)C)C(P(=O)(c2ccccc2)c2ccccc2)C1` (stereo not shown) gave a remaining activity of -94.5% (Potassium voltage-gated channel subfamily A member 5 (KCNA5, Homo sapiens, UniProt P22460); ion current, inhibitor, patch clamp; 1 µM).
`O=C(O)C(F)(OC(F)(F)C(F)(F)C(F)(F)F)C(F)(F)F` (stereo not shown) has an Emax of 134% (PPARA; reporter gene, agonist, luciferase).
For `CN(C)C(=O)COC(=O)Cc1ccc(OC(=O)c2ccc(NC(=N)N)cc2)cc1`, the inhibition was 0% (Caspase-9 (CASP9, Homo sapiens, UniProt P55211); enzyme activity, inhibitor; 10 µM).
The inhibition of `C#Cc1n[nH]c2c(-c3cn([C@@H](C)c4ccccc4)c(=O)[nH]c3=O)cc(F)cc12` is reported as 6.5% (Inactive tyrosine-protein kinase PEAK1 (PEAK1, Homo sapiens, UniProt Q9H792); enzyme activity, inhibitor; 0.1 µM).
The Emax of `O=S(=O)(O)C(F)(F)C(F)(F)C(F)(F)C(F)(F)C(F)(F)C(F)(F)C(F)(F)C(F)(F)F` is reported as 33% (PPARA; reporter gene, agonist, luciferase).
`Cc1nn(C)cc1-c1nc2c(N3CCN(Cc4ccc(Cl)cc4)CC3)c(Cl)cnc2[nH]1` gave a remaining binding of 74% (Serine/threonine-protein kinase 36 (STK36, Homo sapiens, UniProt Q9NRP7); binding, competition with immobilised ligand; 1 µM).
With `O=C(Nc1cccnn1)N1CCN([C@@H]2CCOc3cc(C(F)(F)F)ccc32)CC1` the inhibition was 8% (MMP1; cell-free assay; 20 µM).
With `Nc1ncc(-c2nc(N3CCOCC3)nc(N3CCOCC3)n2)c(C(F)F)n1` the remaining binding was 54% (OXSR1; binding, competition with immobilised ligand; 10 µM).
The inhibition of `COc1ccc(S(=O)(=O)N(CC(=O)NO)CC(C)C)cc1` is reported as 2% (MMP1; enzyme activity, inhibitor; 0.1 µM).
With `CN1CCN(c2ccc(Nc3nccc(-c4cccc([N+](=O)[O-])c4)n3)cc2C(F)(F)F)CC1` the remaining binding was 4.2% (Calcium-dependent protein kinase 1 (CDPK1, Plasmodium falciparum, UniProt P62344); binding; 10 µM).
The inhibition of `N=C(N)c1ccc2cc(OC(=O)c3ccc(N=C(N)N)cc3)ccc2c1` is reported as 0% (MMP1; enzyme activity, inhibitor; 10 µM).
`O=C(O)C(F)(F)C(F)(F)C(F)(F)C(F)(F)C(F)(F)C(F)(F)C(F)(F)F` gave an Emax of 92% (PPARA; reporter gene, agonist, luciferase; COS-7).
With `C#Cc1n[nH]c2c(-c3cn([C@@H](C)c4ccccn4)c(=O)[nH]c3=O)cc(F)cc12` the inhibition was -0.3% (TRAF2 and NCK-interacting protein kinase (TNIK, Homo sapiens, UniProt Q9UKE5); enzyme activity, inhibitor; 0.1 µM).
For `COc1ncccc1-c1cnn2ccc(N3CCN(C(=O)OC(C)C)CC3)nc12`, the remaining binding was 95% (Myosin-IIIa (MYO3A, Homo sapiens, UniProt Q8NEV4); binding, competition with immobilised ligand; 1 µM).
